This passage reports Activity, IC50 and MIC results from ChEMBL document CHEMBL1287727, “Structure and biological evaluation of novel cytotoxic sterol glycosides from the marine red alga Peyssonnelia sp” (Bioorg Med Chem, 2010).

Converted amounts (≈) assume the structure as drawn. The source made the active and inactive calls. No cut-off for these calls is given here.

Assay [1] can be described thus: Cell cycle arrest in human A2780DDP cells at 10 uM after 48 hrs using propidium iodine staining by flow cytometry. It is filed as functional, cell-based. Put shortly:
(§1)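 A2780/DDP-S ovarian cancer cells were treated at 1.0, 3.0 and 10 µM for 24 or 48 h. DNA was stained with propidium iodide and cell-cycle distribution was analysed by flow cytometry.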
In general terms: In flow cytometry, cells or beads pass a laser one at a time.

Assay [2] has as its system Enterococcus faecium. In words: Antibacterial activity against vancomycin-resistant Enterococcus faecium ATCC 700221. It is filed as functional.
In assay [3] the test system is MDA-MB-468. Nature of the assay: Cytotoxicity against human MDA-MB-468 cells after 72 hrs by MTS assay. As to conditions: MDA-MB-468, 72 h. Type of assay: functional, cell-based. (In general: Formazan colour is commonly taken as a measure of viable cells.)
Assay [4] deals with DU-4475. In words: Cytotoxicity against human DU4475 cells after 72 hrs by MTS assay. Type of assay: functional, cell-based. As to conditions: DU-4475, 72 h.
For assay [5], the system named is A549. In words: Cytotoxicity against human A549 cells after 72 hrs by MTS assay. Type of assay: functional, cell-based. The following applies: A549, 72 h.
In assay [6] the test system is Mycobacterium tuberculosis. Nature of the assay: Antimicrobial activity against Mycobacterium tuberculosis H37Rv by microplate alamar blue assay. Type of assay: functional, organism-based. Put shortly:
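M. tuberculosis H37Rv (ATCC 27294) tested by microplate alamar blue assay.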

For assay [7], the system named is PC-3. Nature of the assay: Cytotoxicity against human PC3 cells after 72 hrs by MTS assay. It is filed as functional, cell-based. As to conditions: PC-3, 72 h.
For assay [8], the system named is MDA-MB-231. Nature of the assay: Cytotoxicity against human MDA-MB-231 cells after 72 hrs by MTS assay. It is filed as functional, cell-based. The following applies: MDA-MB-231, 72 h.
For assay [9], the system named is BT-549. In words: Cytotoxicity against human BT549 cells after 72 hrs by MTS assay. As to conditions: BT-549, 72 h. It is filed as functional, cell-based.
The species entered for assay [10] is Homo sapiens. In words: Induction of apoptosis in human A2780DDP cells assessed as PARP cleavage at 10 uM after 48 hrs by flow cytometry. It is filed as functional, cell-based.
The subject of assay [11] is Candida albicans. Nature of the assay: Antifungal activity against amphotericin-resistant Candida albicans ATCC 90873. Type of assay: functional.
The subject of assay [12] is Plasmodium falciparum. Nature of the assay: Antimalarial activity against Plasmodium falciparum. Type of assay: functional, organism-based. Put shortly:
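Parasite proliferation was read out with a SYBR Green-based assay.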

Assay [13] in a line: Cytotoxicity against human A2780DDP cells after 72 hrs by MTS assay. Type of assay: functional, cell-based.
Assay [14] deals with CCRF-CEM. In words: Cytotoxicity against human CCRF-CEM cells after 72 hrs by MTS assay. Type of assay: functional, cell-based.
Assay [15] can be described thus: Cytotoxicity against human LNCaP-FGC cells after 72 hrs by MTS assay. Type of assay: functional, cell-based. As to conditions: LNCaP-Clone-FGC.
For assay [16], the system named is HCT-116. In words: Cytotoxicity against human HCT116 cells after 72 hrs by MTS assay. It is filed as functional, cell-based. As to conditions: HCT-116, 72 h.
Assay [17] concerns DU-145. Nature of the assay: Cytotoxicity against human DU145 cells after 72 hrs by MTS assay. It is filed as functional, cell-based. The following applies: DU-145, 72 h.
A short description of assay [18]: Cell cycle arrest in human A2780DDP cells at 10 uM after 24 hrs using propidium iodine staining by flow cytometry. It is filed as functional, cell-based. The procedure, abridged: as §1
Assay [19] is filed under the species Homo sapiens. In words: Induction of apoptosis in human A2780DDP cells assessed as PARP cleavage at 10 uM after 24 hrs by flow cytometry. Type of assay: functional, cell-based. Put shortly:
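A2780/DDP-S ovarian cancer cells were exposed at 1.0, 3.0 and 10 µM for 24 or 48 h. Apoptosis was scored by flow cytometry as the presence of cleaved PARP, a marker of caspase activation.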

The test system of assay [20] is Staphylococcus aureus. In words: Antibacterial activity against methicillin-resistant Staphylococcus aureus ATCC 33591. It is filed as functional.

Consider `CC(C)CCC[C@@H](C)[C@H]1CC[C@H]2[C@@H]3CCC4=CC(=O)CC[C@]4(CO[C@@H]4O[C@H](CO)[C@@H](O)[C@H](O)[C@H]4O)[C@H]3CC[C@]12C`, for which the outcome in assay [1], in [10], in [18] and in assay [19] was inactive. Moreover, the Activity in assay [2] is 6.3 µg/mL. The IC50 in assay [3] was 0.86 µM; in assay [4] it was 1.29 µM; in assay [5] it was 0.93 µM; in assay [6], > 40 µM; in [7], 3.44 µM; in assay [8] it was 1.27 µM. Besides, the IC50 was 1.26 µM in [9]; > 40 µM in assay [12]; 1.39 µM in assay [13]; 1.97 µM in assay [14]; 3.4 µM in assay [15]; 3.13 µM in [16]. Further, it took 1.31 µM to reach half-maximal inhibition in assay [17] (IC50). In addition, it took 25 µg/mL (≈ 44.4 µM) to inhibit growth in [11] (MIC).
Regarding `CC(C)CCC[C@@H](C)[C@H]1CC[C@H]2[C@@H]3CCC4=CC(=O)CC[C@]4(C)[C@H]3CC[C@]12C` [4-CHOLESTEN 3-ONE], the concentration for half-maximal inhibition (IC50) in assay [3] was 6.09 µM; in [4] it was 6.74 µM; in assay [7] it was > 25 µM; in assay [8], 13.5 µM; in assay [15], 5.96 µM; in assay [16], 9.58 µM. In assay [17], this compound had an IC50 of 20.3 µM.
Regarding `CC(C)CCC[C@@H](C)[C@H]1CC[C@H]2[C@@H]3CCC4=C[C@@H](O)CC[C@]4(C)[C@H]3CC[C@]12C`, the IC50 in [3], in assay [4], in assay [7], in [8], in assay [15] and in [16] was > 25 µM in each case. The IC50 in assay [17] was > 25 µM.
On to `CC(C)CCC[C@@H](C)[C@H]1CC[C@H]2[C@@H]3CCC4=C[C@@H](O)CC[C@]4(CO[C@@H]4O[C@H](CO)[C@@H](O)[C@H](O)[C@H]4O)[C@H]3CC[C@]12C`, for which the IC50 was 6.69 µM in [3]; 6.09 µM in [4]; > 25 µM in [5]; > 25 µM in assay [7]; 16.9 µM in [8]; 11.9 µM in assay [9]. Moreover, the IC50 was > 25 µM in [13]; 9.82 µM in assay [14]; 24.2 µM in [15]; > 25 µM in assay [16]; > 25 µM in [17].
As for `CC(=O)N[C@H]1[C@H](OC[C@]23CC[C@H](O)C=C2CC[C@@H]2[C@@H]3CC[C@]3(C)[C@@H]([C@H](C)CCCC(C)C)CC[C@@H]23)O[C@H](CO)[C@@H](O)[C@@H]1O`, the IC50 was 7.13 µM in assay [3]; 6.12 µM in [4]; > 25 µM in assay [5]; 9.61 µM in [7]; 10.2 µM in [8]; 10.1 µM in [9]. In addition, the IC50 in [13] is 8.98 µM; in [14], 10.7 µM; in assay [15], 21.4 µM; in assay [16], > 25 µM; in assay [17], > 25 µM.
Turning to `CC(=O)N[C@H]1[C@H](OC[C@]23CCC(=O)C=C2CC[C@@H]2[C@@H]3CC[C@]3(C)[C@@H]([C@H](C)CCCC(C)C)CC[C@@H]23)O[C@H](CO)[C@@H](O)[C@@H]1O`, the result in [1], in assay [10] and in [18] was inactive. The Activity is 12.5 µg/mL in assay [2] and 3.1 µg/mL in assay [20]. Also, the IC50 in assay [3] was 0.71 µM; in assay [4], 2.44 µM; in [5], 0.97 µM; in assay [6] it was > 40 µM; in assay [7] it was 2.4 µM; in assay [8], 1.01 µM. The IC50 in [9] was 1.24 µM; in assay [12], > 40 µM; in assay [13] it was 1.35 µM; in assay [14], 1.45 µM; in assay [15] it was 1.48 µM; in assay [16] it was 2.23 µM. In addition, in assay [17], the IC50 was 1.35 µM. Moreover, in assay [11], the MIC is 25 µg/mL (≈ 41.4 µM).
On to `CC(C)CCC[C@@H](C)[C@H]1CC[C@H]2[C@@H]3CCC4=CC(=O)CC[C@]4(CO)[C@H]3CC[C@]12C`, for which the IC50 in assay [3] came out at 3.99 µM; in assay [4] it was 1 µM; in [7], 1.96 µM; in assay [8], 22.3 µM; in assay [15], 15.6 µM; in assay [16], 20.9 µM. For the same compound, in assay [17], the IC50 came out at 5.05 µM.

For orientation: IC50 means the midpoint of a concentration-inhibition curve. Read a high IC50 as weaker potency in that assay. In general, MIC refers to the lowest concentration that inhibits growth of the organism.
